Values after ≈ are worked out from the molar mass of the structure shown. Active and inactive are the calls of the source. No cut-off for these calls is given here.
Key:
Bacillus subtilis [1] = experiment: Antibacterial activity against Bacillus subtilis ATCC 6633 at 400 ug/disc after 18 hrs by disc diffusion method; type: functional; settings: ATCC 6633, 18 h, read-out: DIZ
In short: (§1)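 Disc diffusion per CLSI on Mueller–Hinton II agar; 9 mm paper discs loaded from methanol or DMSO solutions to 400 µg per disc, dried; growth inhibition zone diameter read after 18 h at 35 °C.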

[2] = tested on: Staphylococcus epidermidis; experiment: Antibacterial activity against Staphylococcus epidermidis ATCC 12228 at 400 ug/disc after 18 hrs by disc diffusion method; type: functional; settings: ATCC 12228, 18 h, read-out: DIZ; in short: as §1
Enterococcus hirae [3] = experiment: Antibacterial activity against Enterococcus hirae ATCC 10541 at 400 ug/disc after 18 hrs by disc diffusion method; type: functional; in short: as §1
Staphylococcus aureus [4] = experiment: Antibacterial activity against Staphylococcus aureus NCTC 4163 at 400 ug/disc after 18 hrs by disc diffusion method; type: functional; in short: as §1
Staphylococcus aureus [5] = experiment: Antibacterial activity against Staphylococcus aureus ATCC 6538 at 400 ug/disc after 18 hrs by disc diffusion method; type: functional; in short: as §1
Staphylococcus aureus [6] = experiment: Antibacterial activity against Staphylococcus aureus ATCC 29213 at 400 ug/disc after 18 hrs by disc diffusion method; type: functional; settings: ATCC 29213, 18 h, read-out: DIZ; in short: as §1
Proteus vulgaris = experiment: Antibacterial activity against Proteus vulgaris NCTC 4635 at 400 ug/disc after 18 hrs by disc diffusion method; type: functional, organism-based; in short: as §1
Pseudomonas aeruginosa [7] = experiment: Antibacterial activity against Pseudomonas aeruginosa ATCC 15442 at 400 ug/disc after 18 hrs by disc diffusion method; type: functional, organism-based; in short: as §1
Pseudomonas aeruginosa [8] = experiment: Antibacterial activity against Pseudomonas aeruginosa NCTC 6749 at 400 ug/disc after 18 hrs by disc diffusion method; type: functional, organism-based; in short: as §1
[9] = tested on: Bordetella bronchiseptica; experiment: Antibacterial activity against Bordetella bronchiseptica ATCC 4617 at 400 ug/disc after 18 hrs by disc diffusion method; type: functional, organism-based; in short: as §1
Candida albicans [10] = experiment: Antifungal activity against Candida albicans ATCC 10231 at 400 ug/disc after 18 hrs by disc diffusion method; type: functional, organism-based
In short: (§2)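 Yeasts tested by disc diffusion (CLSI) on RPMI agar with 2% glucose; 9 mm paper discs bearing 400 µg compound from methanol or DMSO solution; inhibition zone diameter read after 18 h at 35 °C.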

Candida albicans [11] = experiment: Antifungal activity against Candida albicans ATCC 90028 at 400 ug/disc after 18 hrs by disc diffusion method; type: functional, organism-based; in short: as §2
Staphylococcus aureus [12] = experiment: Antibacterial activity against Staphylococcus aureus ATCC 25923 after 18 hrs by twofold serial agar dilution technique; type: functional; settings: ATCC 25923, 18 h
In short: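 Twofold serial agar dilution on Mueller–Hinton II agar, following CLSI guidelines. Compounds were dissolved in methanol or DMSO and tested at final agar concentrations of 3.125–400 µg/mL. Final inoculum was 10^4 CFU/mL.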

Bacillus subtilis [13] = experiment: Antibacterial activity against Bacillus subtilis ATCC 6633 after 18 hrs by twofold serial agar dilution technique; type: functional; settings: ATCC 6633, 18 h
Enterococcus hirae [14] = experiment: Antibacterial activity against Enterococcus hirae ATCC 10541 after 18 hrs by twofold serial agar dilution technique; type: functional; settings: ATCC 10541, 18 h
Micrococcus luteus [15] = experiment: Antibacterial activity against Micrococcus luteus ATCC 9341 after 18 hrs by twofold serial agar dilution technique; type: functional; settings: ATCC 9341, 18 h
Micrococcus luteus [16] = experiment: Antibacterial activity against Micrococcus luteus ATCC 10240 after 18 hrs by twofold serial agar dilution technique; type: functional; settings: ATCC 10240, 18 h
Staphylococcus aureus [17] = experiment: Antibacterial activity against methicillin-susceptible Staphylococcus aureus clinical isolate 261/08 after 18 hrs by twofold serial agar dilution technique; type: functional; settings: clinical isolate 261/08, 18 h
In short: (§3)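 Clinical isolates came from patients in Warsaw Medical University Hospitals and were classed as methicillin-susceptible or -resistant. MIC was determined by twofold serial agar dilution on Mueller–Hinton II agar (CLSI), 3.125–400 µg/mL in agar, with compounds in methanol or DMSO. Inoculum was 10^4 CFU/mL and plates were read after 18 h at 35 °C.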

Staphylococcus aureus [18] = experiment: Antibacterial activity against methicillin-susceptible Staphylococcus aureus clinical isolate 267/08 after 18 hrs by twofold serial agar dilution technique; type: functional; settings: clinical isolate 267/08, 18 h; in short: as §3
Staphylococcus aureus [19] = experiment: Antibacterial activity against methicillin-susceptible Staphylococcus aureus clinical isolate 268/08 after 18 hrs by twofold serial agar dilution technique; type: functional; settings: clinical isolate 268/08, 18 h; in short: as §3
Staphylococcus aureus [20] = experiment: Antibacterial activity against methicillin-susceptible Staphylococcus aureus clinical isolate 269/08 after 18 hrs by twofold serial agar dilution technique; type: functional; settings: clinical isolate 269/08, 18 h; in short: as §3
Staphylococcus aureus [21] = experiment: Antibacterial activity against methicillin-susceptible Staphylococcus aureus clinical isolate 367/09 after 18 hrs by twofold serial agar dilution technique; type: functional; settings: clinical isolate 367/09, 18 h; in short: as §3
Staphylococcus aureus [22] = experiment: Antibacterial activity against methicillin-susceptible Staphylococcus aureus clinical isolate 369/09 after 18 hrs by twofold serial agar dilution technique; type: functional; settings: clinical isolate 369/09, 18 h; in short: as §3
Staphylococcus aureus [23] = experiment: Antibacterial activity against methicillin-resistant Staphylococcus aureus clinical isolate 275/08 after 18 hrs by twofold serial agar dilution technique; type: functional; settings: clinical isolate 275/08, 18 h; in short: as §3
Staphylococcus aureus [24] = experiment: Antibacterial activity against methicillin-resistant Staphylococcus aureus clinical isolate 277/08 after 18 hrs by twofold serial agar dilution technique; type: functional; settings: clinical isolate 277/08, 18 h; in short: as §3
Staphylococcus aureus [25] = experiment: Antibacterial activity against methicillin-resistant Staphylococcus aureus clinical isolate 307/08 after 18 hrs by twofold serial agar dilution technique; type: functional; settings: clinical isolate 307/08, 18 h; in short: as §3
Staphylococcus aureus [26] = experiment: Antibacterial activity against methicillin-resistant Staphylococcus aureus clinical isolate 376/09 after 18 hrs by twofold serial agar dilution technique; type: functional; settings: clinical isolate 376/09, 18 h; in short: as §3
[27] = tested on: Staphylococcus epidermidis; experiment: Antibacterial activity against methicillin-resistant Staphylococcus epidermidis clinical isolate 311/08 after 18 hrs by twofold serial agar dilution technique; type: functional; settings: clinical isolate 311/08, 18 h; in short: as §3
[28] = tested on: Staphylococcus epidermidis; experiment: Antibacterial activity against methicillin-resistant Staphylococcus epidermidis clinical isolate 315/08 after 18 hrs by twofold serial agar dilution technique; type: functional; settings: clinical isolate 315/08, 18 h; in short: as §3
[29] = tested on: Staphylococcus epidermidis; experiment: Antibacterial activity against methicillin-resistant Staphylococcus epidermidis clinical isolate 316/08 after 18 hrs by twofold serial agar dilution technique; type: functional; settings: clinical isolate 316/08, 18 h; in short: as §3
[30] = tested on: Staphylococcus epidermidis; experiment: Antibacterial activity against methicillin-resistant Staphylococcus epidermidis clinical isolate 317/08 after 18 hrs by twofold serial agar dilution technique; type: functional; settings: clinical isolate 317/08, 18 h; in short: as §3
[31] = tested on: Staphylococcus epidermidis; experiment: Antibacterial activity against methicillin-resistant Staphylococcus epidermidis clinical isolate 340/09 after 18 hrs by twofold serial agar dilution technique; type: functional; settings: clinical isolate 340/09, 18 h; in short: as §3
[32] = tested on: Staphylococcus epidermidis; experiment: Antibacterial activity against methicillin-resistant Staphylococcus epidermidis clinical isolate 342/09 after 18 hrs by twofold serial agar dilution technique; type: functional; settings: clinical isolate 342/09, 18 h; in short: as §3
[33] = tested on: Staphylococcus epidermidis; experiment: Antibacterial activity against methicillin-resistant Staphylococcus epidermidis clinical isolate 343/09 after 18 hrs by twofold serial agar dilution technique; type: functional; settings: clinical isolate 343/09, 18 h; in short: as §3
[34] = tested on: Staphylococcus epidermidis; experiment: Antibacterial activity against methicillin-resistant Staphylococcus epidermidis clinical isolate 377/09 after 18 hrs by twofold serial agar dilution technique; type: functional; settings: clinical isolate 377/09, 18 h; in short: as §3
[35] = tested on: Human immunodeficiency virus 1; experiment: Antiviral activity against HIV1 infected in human MT4 cells assessed as virus-induced cytopathogenicity after 4 days by MTT assay; type: functional, organism-based; settings: Human immunodeficiency virus 1, MT4, 96 h

Row | SMILES | zone of inhibition at 400 µg/disc (Bacillus subtilis [1]) [mm] | zone of inhibition at 400 µg/disc [2] [mm] | zone of inhibition at 400 µg/disc (Staphylococcus aureus [6]) [mm] | diameter of the inhibition zone (DIZ) (Proteus vulgaris) | diameter of the inhibition zone (DIZ) (Pseudomonas aeruginosa [7]) | diameter of the inhibition zone (DIZ) (Pseudomonas aeruginosa [8]) | diameter of the inhibition zone (DIZ) [9] | diameter of the inhibition zone (DIZ) (Candida albicans [10]) | diameter of the inhibition zone (DIZ) (Candida albicans [11]) | MIC (Staphylococcus aureus [12]) [µg/mL] | MIC (Bacillus subtilis [13]) [µg/mL] | MIC (Enterococcus hirae [14]) [µg/mL] | MIC (Micrococcus luteus [15]) [µg/mL] | MIC (Micrococcus luteus [16]) [µg/mL] | MIC (Staphylococcus aureus [17]) [µg/mL] | MIC (Staphylococcus aureus [18]) [µg/mL] | MIC (Staphylococcus aureus [19]) [µg/mL] | MIC (Staphylococcus aureus [20]) [µg/mL] | MIC (Staphylococcus aureus [21]) [µg/mL] | MIC (Staphylococcus aureus [22]) [µg/mL] | further results
1 | S=C(Nc1ccccc1)Nc1nc[nH]n1 | 16 | 12 | 11 | inactive | inactive | inactive | inactive | inactive | inactive | 100 (≈ 456 µM) | 50 (≈ 228 µM) | 200 (≈ 912 µM) | 50 (≈ 228 µM) | 50 (≈ 228 µM) | 50 (≈ 228 µM) | 50 (≈ 228 µM) | 50 (≈ 228 µM) | 50 (≈ 228 µM) | 50 (≈ 228 µM) | 50 (≈ 228 µM) | diameter of the inhibition zone (DIZ) (Enterococcus hirae [3]): inactive; diameter of the inhibition zone (DIZ) (Staphylococcus aureus [4]): inactive; diameter of the inhibition zone (DIZ) (Staphylococcus aureus [5]): inactive; MIC (Staphylococcus aureus [23]): 100 µg/mL (≈ 456 µM); MIC (Staphylococcus aureus [24]): 50 µg/mL (≈ 228 µM); MIC (Staphylococcus aureus [25]): 50 µg/mL (≈ 228 µM); MIC (Staphylococcus aureus [26]): 50 µg/mL (≈ 228 µM); MIC [27]: 100 µg/mL (≈ 456 µM); MIC [28]: 100 µg/mL (≈ 456 µM); MIC [29]: 100 µg/mL (≈ 456 µM); MIC [30]: 100 µg/mL (≈ 456 µM); MIC [31]: 50 µg/mL (≈ 228 µM); MIC [32]: 200 µg/mL (≈ 912 µM); MIC [33]: 50 µg/mL (≈ 228 µM); MIC [34]: 50 µg/mL (≈ 228 µM); EC50 [35]: > 100 µM
2 | S=C(Nc1ccc(Br)cc1)Nc1nc[nH]n1 | 30 | 16 | 16 | inactive | inactive | inactive | inactive | inactive | inactive | 50 (≈ 168 µM) | 12.5 (≈ 41.9 µM) | 400 (≈ 1340 µM) | 25 (≈ 83.8 µM) | 12.5 (≈ 41.9 µM) | 25 (≈ 83.8 µM) | 25 (≈ 83.8 µM) | 50 (≈ 168 µM) | 25 (≈ 83.8 µM) | 50 (≈ 168 µM) | 50 (≈ 168 µM) | zone of inhibition at 400 µg/disc (Enterococcus hirae [3]; ATCC 10541, 18 h, read-out: DIZ): 25 mm; zone of inhibition at 400 µg/disc (Staphylococcus aureus [4]; NCTC 4163, 18 h, read-out: DIZ): 17 mm; zone of inhibition at 400 µg/disc (Staphylococcus aureus [5]; ATCC 6538, 18 h, read-out: DIZ): 16 mm; MIC (Staphylococcus aureus [23]): 100 µg/mL (≈ 335 µM); MIC (Staphylococcus aureus [24]): 50 µg/mL (≈ 168 µM); MIC (Staphylococcus aureus [25]): 50 µg/mL (≈ 168 µM); MIC (Staphylococcus aureus [26]): 50 µg/mL (≈ 168 µM); MIC [27]: 50 µg/mL (≈ 168 µM); MIC [28]: 50 µg/mL (≈ 168 µM); MIC [29]: 50 µg/mL (≈ 168 µM); MIC [30]: 100 µg/mL (≈ 335 µM); MIC [31]: 25 µg/mL (≈ 83.8 µM); MIC [32]: 25 µg/mL (≈ 83.8 µM); MIC [33]: 25 µg/mL (≈ 83.8 µM); MIC [34]: 25 µg/mL (≈ 83.8 µM); EC50 [35]: > 100 µM

Source: ChEMBL document CHEMBL2062460, “Disubstituted thiourea derivatives and their activity on CNS: synthesis and biological evaluation” (Eur J Med Chem, 2012)
